In ChEMBL document CHEMBL4011636, “Utilization of an Active Site Mutant Receptor for the Identification of Potent and Selective Atypical 5-HT2C Receptor Agonists” (J Med Chem, 2017):

Assays:
[1] = molecular target: T1, 5-hydroxytryptamine receptor 2C (Homo sapiens) (UniProt P28335); assay: Intrinsic activity at recombinant human 5-HT2C receptor expressed in HEK293E cells assessed as induction of intracellular Ca2+ levels after 90 secs by Fluo-4-dye based FLIPR assay relative to serotonin; format: functional, cell-based; settings: HEK293
T1 sequence (whole entry): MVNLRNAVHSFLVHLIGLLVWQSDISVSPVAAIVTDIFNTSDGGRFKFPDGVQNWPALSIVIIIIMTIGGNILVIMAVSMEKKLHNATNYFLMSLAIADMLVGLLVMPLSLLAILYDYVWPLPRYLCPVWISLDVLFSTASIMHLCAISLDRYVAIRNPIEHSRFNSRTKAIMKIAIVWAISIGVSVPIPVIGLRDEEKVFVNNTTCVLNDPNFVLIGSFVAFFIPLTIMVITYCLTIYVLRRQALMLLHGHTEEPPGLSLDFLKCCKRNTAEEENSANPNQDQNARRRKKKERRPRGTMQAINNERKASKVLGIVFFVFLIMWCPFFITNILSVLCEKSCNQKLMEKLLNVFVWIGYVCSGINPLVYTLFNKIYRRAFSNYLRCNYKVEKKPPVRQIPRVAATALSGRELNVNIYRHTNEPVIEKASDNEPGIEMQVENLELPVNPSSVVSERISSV
In short: (§1)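 FLIPR Fluo-4 Ca2+ assay in HEK293E cells stably expressing the human receptor (VNV isoform for 5-HT2C), eleven-point concentration series, 90 s read. Response normalized to 3 μM serotonin on the same plate (defined as IA = 1). Intrinsic activity taken from a four-parameter logistic fit.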

[2] = Metabolic stability in human liver microsomes assessed as parent compound remaining at […] after 10 mins; format: ADME, microsome; settings: read-out: Stability
[3] = molecular target: 5-hydroxytryptamine receptor 2A (Homo sapiens, UniProt P28223); assay: Agonist activity at recombinant human 5-HT2A receptor expressed in HEK293E cells assessed as induction of intracellular Ca2+ levels after 90 secs by Fluo-4-dye based FLIPR assay; format: cell-based, HEK293
5-hydroxytryptamine receptor 2A, sequence (P28223 whole entry, canonical isoform): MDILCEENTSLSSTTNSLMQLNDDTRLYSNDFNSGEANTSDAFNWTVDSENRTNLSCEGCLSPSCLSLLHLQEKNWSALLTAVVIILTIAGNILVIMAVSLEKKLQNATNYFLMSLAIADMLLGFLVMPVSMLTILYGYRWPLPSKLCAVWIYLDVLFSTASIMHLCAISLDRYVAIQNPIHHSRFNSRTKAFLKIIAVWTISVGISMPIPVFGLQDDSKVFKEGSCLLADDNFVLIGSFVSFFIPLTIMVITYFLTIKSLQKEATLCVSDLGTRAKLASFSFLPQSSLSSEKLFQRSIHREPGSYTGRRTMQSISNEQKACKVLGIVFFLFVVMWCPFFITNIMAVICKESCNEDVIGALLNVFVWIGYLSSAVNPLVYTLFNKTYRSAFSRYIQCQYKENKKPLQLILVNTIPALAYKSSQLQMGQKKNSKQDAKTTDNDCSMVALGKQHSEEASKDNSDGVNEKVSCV
In short: (§2)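 HEK293E cells stably expressing human receptor (VNV isoform for 5-HT2C; ~400−795 fmol/mg protein), grown in DMEM with 10% dialyzed FBS and G418. Cells plated at 20 000/well in serum-free DMEM overnight at 37 °C, then loaded 1 h at room temperature with 5 μM Fluo-4 in HBSS/25 mM HEPES. Eleven compound concentrations added on FLIPR, Ca2+ signal read for 90 s. EC50 from a four-parameter logistic fit, at least triplicate.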

[4] = molecular target: T2, 5-hydroxytryptamine receptor 2B (Homo sapiens, UniProt P41595); assay: Agonist activity at recombinant human 5-HT2B receptor expressed in HEK293E cells assessed as induction of intracellular Ca2+ levels after 90 secs by Fluo-4-dye based FLIPR assay; format: cell-based, HEK293; in short: as §2
T2 sequence (P41595 whole entry): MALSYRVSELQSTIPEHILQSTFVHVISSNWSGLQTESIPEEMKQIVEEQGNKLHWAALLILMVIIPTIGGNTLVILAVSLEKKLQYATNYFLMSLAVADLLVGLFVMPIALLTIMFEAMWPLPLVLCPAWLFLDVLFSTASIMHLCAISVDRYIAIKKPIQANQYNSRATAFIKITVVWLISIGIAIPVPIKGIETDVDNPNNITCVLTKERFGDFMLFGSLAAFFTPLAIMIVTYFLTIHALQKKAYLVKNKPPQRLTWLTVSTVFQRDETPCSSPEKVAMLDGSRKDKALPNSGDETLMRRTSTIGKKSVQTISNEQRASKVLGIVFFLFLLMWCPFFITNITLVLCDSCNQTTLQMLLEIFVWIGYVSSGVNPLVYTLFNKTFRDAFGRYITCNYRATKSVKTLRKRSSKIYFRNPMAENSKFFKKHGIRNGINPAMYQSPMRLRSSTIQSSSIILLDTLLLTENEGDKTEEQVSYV

[5] = molecular target: T3, 5-hydroxytryptamine receptor 2C (Homo sapiens, UniProt P28335); assay: Agonist activity at recombinant human 5-HT2C receptor expressed in HEK293E cells assessed as induction of intracellular Ca2+ levels after 90 secs by Fluo-4-dye based FLIPR assay; format: functional, cell-based, HEK293; in short: as §2
T3 sequence (P28335 whole entry): T1 sequence (whole entry)

[6] = Metabolic stability in rat liver microsomes assessed as parent compound remaining at […] after 10 mins; format: ADME, microsome; settings: read-out: Stability
[7] = Agonist activity at recombinant human 5-HT2C receptor D134A mutant expressed in HEK293E cells assessed as induction of intracellular Ca2+ levels after 90 secs by Fluo-4-dye based FLIPR assay; format: cell-based; settings: HEK293
[8] = molecular target: T2, 5-hydroxytryptamine receptor 2B; assay: Intrinsic activity at recombinant human 5-HT2B receptor expressed in HEK293E cells assessed as induction of intracellular Ca2+ levels after 90 secs by Fluo-4-dye based FLIPR assay relative to serotonin; format: functional, cell-based; settings: HEK293; in short: as §1

| Compound | Intrinsic activity [1] | remaining at 10 min [2] | EC50 [3] | EC50 [4] | EC50 [5] | remaining at 10 min [6] | EC50 [7] | Intrinsic activity [8] |
| --- | --- | --- | --- | --- | --- | --- | --- | --- |
| Cc1nc(-c2cccc3ccccc23)sc1C(=O)N(CCO)C(C)C |  | 28% | > 10 µM | > 10 µM | > 10 µM | 7% |  |  |
| O=C(c1csc(-c2cccc(Cl)c2Cl)n1)N1CCOCC1 | 0.8 |  | > 10 µM | > 10 µM | 0.119 to 0.128 µM |  | 0.002 µM |  |
| CCn1nc(-c2cccc3ccccc23)cc1-c1ncnn1C | 0.7 | 4% | > 10 µM | > 10 µM | 0.19 to 0.616 µM |  |  |  |
| CCn1nc(-c2cccc3ccncc23)cc1-c1cccnn1 | 0.7 | 16% | > 10 µM | > 10 µM | 0.013 to 0.043 µM |  |  |  |
| Cc1nn(-c2cccc3ccccc23)cc1C(=O)N1CCC(CO)CC1 | 1 | 88% | > 10 µM | > 10 µM | 0.016 µM | 51% |  |  |
| Cc1cc(-c2cccc3ccccc23)sc1C(=O)N1CCC(CO)CC1 | 1 | 87% | > 5 µM | > 10 µM | 0.02 µM | 20% |  |  |
| Cc1nc(-c2cccc3ccccc23)sc1C(=O)N1CCOCC1 | 0.8 | 50% | > 10 µM | > 10 µM | 0.095 to 0.115 µM | 6% |  |  |
| Cn1ccnc1-c1cc(-c2cccc3ccccc23)nn1C | 0.9 | 15% | 0.093 to 0.126 µM | > 10 µM | 0.058 to 0.088 µM |  |  |  |
| Cc1oc(-c2cccc3ccccc23)nc1C(=O)N1CCC(CO)CC1 | 1 | 62% | > 10 µM | > 10 µM | 0.381 to 0.575 µM | 16% |  |  |
| CCn1nc(-c2cccc3ccccc23)cc1-c1nnnn1C | 0.6 | 4% | 1.8 to 2.5 µM | > 5 µM | 0.45 µM |  |  |  |
| Cc1cc(-c2cccc3ccccc23)oc1C(=O)N1CCC(CO)CC1 | 0.7 |  | > 10 µM | > 10 µM | 1.03 to 2 µM |  |  |  |
| Cn1cc(-c2cccc3ccccc23)cc1C(=O)N1CCC(CO)CC1 | 1 | 76% | > 10 µM | > 10 µM | 0.041 to 0.045 µM | 57% |  |  |
| CCn1nc(-c2cccc3cccnc23)cc1-c1cccnn1 | 1 | 8% | 0.151 µM | 0.003 to 0.006 µM | 0.002 µM |  |  | 0.2 |
| Cc1nc(-c2cccc3ccccc23)sc1C(=O)N1CCCCC1 | 1 | 24% | > 10 µM | > 10 µM | 0.024 µM | 1% |  |  |
| Cc1sc(-c2cccc3ccccc23)cc1C(=O)N1CCC(CO)CC1 | 0.8 | 66% | > 10 µM | > 10 µM | 0.047 to 0.119 µM | 23% |  |  |
| Cc1nc(-c2cccc3ccccc23)oc1C(=O)N1CCC(CO)CC1 | 0.9 | 33% | > 10 µM | > 10 µM | 0.063 to 0.14 µM | 24% |  |  |
| Cc1nc(-c2cccc3ccccc23)sc1C(=O)N1CCc2[nH]cnc2C1 | 1 | 70% | > 10 µM | > 10 µM | 0.068 µM | 15% |  |  |
| Cc1nc(-c2cccc3ccccc23)sc1C(=O)N(C)C | 1 |  | > 10 µM | > 10 µM | 0.059 to 0.072 µM |  |  |  |
| O=C(c1csc(-c2cccc(Cl)c2Cl)n1)N1CCCOCC1 | 0.5 |  | > 10 µM | > 10 µM | 0.32 to 0.733 µM |  |  |  |

Next, values leading:

| Intrinsic activity [1] | remaining at 10 min [2] | EC50 [3] | EC50 [4] | EC50 [5] | remaining at 10 min [6] | EC50 [7] | Intrinsic activity [8] | Compound |
| --- | --- | --- | --- | --- | --- | --- | --- | --- |
| 1.2 | 12% | > 5 µM | > 10 µM | 0.025 to 0.04 µM |  |  |  | Cn1nc(-c2cccc3ccccc23)cc1-c1cccnn1 |
| 0.8 |  | > 10 µM | > 10 µM | 0.043 to 0.123 µM |  | 0.13 µM |  | Cc1nc(-c2cccc3ccccc23)sc1C(=O)N1CCN(C)CC1 |
| 0.9 | 28% | > 10 µM | > 10 µM | 0.014 µM | 7% |  |  | COCCN(C)C(=O)c1sc(-c2cccc3ccccc23)nc1C |
| 1.2 | 17% | 0.884 µM | > 10 µM | 0.015 µM |  |  |  | CCn1nc(-c2cccc3ccccc23)cc1-c1cccnn1 |
| 0.7 | 67% | > 10 µM | > 10 µM | 0.369 to 0.433 µM | 18% |  |  | Cc1cn(-c2cccc3ccccc23)cc1C(=O)N1CCC(CO)CC1 |
| 0.9 | 50% | > 10 µM | > 10 µM | 0.017 to 0.025 µM | 8% |  |  | Cc1nc(-c2cccc3ccccc23)sc1C(=O)N1CCCC(O)CC1 (stereo not drawn) |
| 0.7 |  | > 10 µM | > 10 µM | 0.53 µM |  |  |  | CCn1nc(-c2cncc3ccccc23)cc1-c1cccnn1 |
| 0.3 |  | > 10 µM | > 10 µM | 3.1 to 3.7 µM |  |  |  | O=C(c1csc(-c2cccc(Cl)c2Cl)n1)N1CCCCC1 |
| 0.8 | 5% | > 10 µM | > 10 µM | 0.027 to 0.037 µM |  |  |  | CCn1nc(-c2cccc3ccccc23)cc1-c1nccn1C |
| 0.4 |  | > 10 µM | > 10 µM | 1.87 µM |  |  |  | Cc1nc(-c2cccc3ccccc23)n(C)c1C(=O)N1CCC(CO)CC1 |
| 0.3 |  | > 10 µM | > 10 µM | 2.78 µM |  |  |  | Cc1sc(-c2cccc3ccccc23)nc1C(=O)N1CCOCC1 |
| 1 | 58% | > 10 µM | > 10 µM | 0.334 to 0.385 µM | 24% |  |  | Cc1nn(-c2cccc3ccccc23)nc1C(=O)N1CCC(CO)CC1 |
| 0.7 | < 1% | > 10 µM | > 10 µM | 0.038 to 0.039 µM | 1% |  |  | Cc1nc(-c2cccc3ccccc23)sc1C(=O)N(C)CCc1cccnc1 |
| 0.4 |  | > 5 µM | > 5 µM | 1.7 to 1.9 µM |  |  |  | CCn1nc(-c2cccc3ccccc23)cc1-c1ncccn1 |
| 0.6 |  | > 10 µM | > 10 µM | 0.766 to 1.17 µM |  |  |  | O=C(c1csc(-c2cccc3ccccc23)n1)N1CCOCC1 |
| 0.6 |  | > 10 µM | > 10 µM | 1.52 µM |  |  |  | Cc1sc(-c2cccc(Cl)c2Cl)nc1C(=O)N1CCOCC1 |
| 0.9 | 84% | > 10 µM | > 10 µM | 0.047 µM | 34% |  |  | Cc1nc(-c2cccc3ccccc23)sc1C(=O)N1CCC(O)CC1 |
| 0.8 | 5% | > 10 µM | > 10 µM | 0.012 to 0.015 µM | 4% |  |  | Cc1nc(-c2cccc3ccccc23)sc1C(=O)N(C)Cc1cccnc1 |
| 0.9 | 67% | > 10 µM | > 10 µM | 0.03 to 0.05 µM | 22% |  |  | Cc1nc(-c2cccc3ccccc23)sc1C(=O)N(C)CCO |
